The values below come from ChEMBL document CHEMBL1125148, “(R)-4-oxo-5-phosphononorvaline: a new competitive glutamate antagonist at the NMDA receptor complex” (J Med Chem, 1990).

pIC50, pKi: −log10 of the molar value.

One experiment has as its target Glutamate receptor 1 (Rattus norvegicus, UniProt P19490). The experiment can be described thus: Binding affinity towards AMPA receptor using [3H]AMPA as radioligand; Inactive.
The target in experiment [1] is Glutamate receptor ionotropic, kainate 3 (Rattus norvegicus, UniProt P42264). The experiment in a line: Binding affinity towards Ionotropic glutamate receptor kainate using [3H]-kainic acid as radioligand; Inactive.
Sequence of Glutamate receptor ionotropic, kainate 3 (P42264 whole entry): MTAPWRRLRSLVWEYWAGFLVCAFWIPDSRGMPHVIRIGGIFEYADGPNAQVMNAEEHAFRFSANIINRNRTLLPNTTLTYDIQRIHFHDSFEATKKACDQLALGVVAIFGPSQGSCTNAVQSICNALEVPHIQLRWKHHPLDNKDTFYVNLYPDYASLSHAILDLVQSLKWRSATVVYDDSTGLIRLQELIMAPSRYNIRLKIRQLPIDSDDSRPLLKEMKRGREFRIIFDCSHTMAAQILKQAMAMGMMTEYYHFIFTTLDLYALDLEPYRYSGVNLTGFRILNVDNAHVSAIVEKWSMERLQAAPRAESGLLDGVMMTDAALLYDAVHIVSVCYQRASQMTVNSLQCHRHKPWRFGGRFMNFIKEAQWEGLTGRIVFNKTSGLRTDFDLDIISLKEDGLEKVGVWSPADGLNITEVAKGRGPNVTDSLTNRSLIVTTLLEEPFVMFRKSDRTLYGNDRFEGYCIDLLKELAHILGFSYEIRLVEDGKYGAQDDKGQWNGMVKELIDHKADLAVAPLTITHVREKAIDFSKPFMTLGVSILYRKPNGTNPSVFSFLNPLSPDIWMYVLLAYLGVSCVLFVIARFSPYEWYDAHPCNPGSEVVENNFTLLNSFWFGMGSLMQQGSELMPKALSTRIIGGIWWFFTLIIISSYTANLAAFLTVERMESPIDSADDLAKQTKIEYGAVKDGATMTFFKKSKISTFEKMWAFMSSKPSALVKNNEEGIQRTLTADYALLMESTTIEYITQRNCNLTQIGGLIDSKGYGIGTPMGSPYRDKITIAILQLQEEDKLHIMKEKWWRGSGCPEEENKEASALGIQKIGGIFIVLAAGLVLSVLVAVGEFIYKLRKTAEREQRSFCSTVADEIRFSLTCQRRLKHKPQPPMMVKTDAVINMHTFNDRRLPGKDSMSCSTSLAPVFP
The nature of experiment [2]: In vitro binding affinity towards N-methyl-D-aspartate glutamate receptor of the glutamate receptor using [3H]CPP as radioligand in rat cerebral cortical membranes. It counts as cell membranes, Membrane. In outline: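 Rat brain membranes incubated with 10 nM [3H]CPP across a range of unlabeled antagonist concentrations. Specific binding was measured by centrifugation assay and expressed as percent inhibition versus concentration.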

For the next experiment, the species on record is Rattus norvegicus. The experiment can be described thus: Percent inhibition of glutamate activity against cGMP was determined. It counts as functional.

Sequence of Glutamate receptor 1 (P19490 whole entry): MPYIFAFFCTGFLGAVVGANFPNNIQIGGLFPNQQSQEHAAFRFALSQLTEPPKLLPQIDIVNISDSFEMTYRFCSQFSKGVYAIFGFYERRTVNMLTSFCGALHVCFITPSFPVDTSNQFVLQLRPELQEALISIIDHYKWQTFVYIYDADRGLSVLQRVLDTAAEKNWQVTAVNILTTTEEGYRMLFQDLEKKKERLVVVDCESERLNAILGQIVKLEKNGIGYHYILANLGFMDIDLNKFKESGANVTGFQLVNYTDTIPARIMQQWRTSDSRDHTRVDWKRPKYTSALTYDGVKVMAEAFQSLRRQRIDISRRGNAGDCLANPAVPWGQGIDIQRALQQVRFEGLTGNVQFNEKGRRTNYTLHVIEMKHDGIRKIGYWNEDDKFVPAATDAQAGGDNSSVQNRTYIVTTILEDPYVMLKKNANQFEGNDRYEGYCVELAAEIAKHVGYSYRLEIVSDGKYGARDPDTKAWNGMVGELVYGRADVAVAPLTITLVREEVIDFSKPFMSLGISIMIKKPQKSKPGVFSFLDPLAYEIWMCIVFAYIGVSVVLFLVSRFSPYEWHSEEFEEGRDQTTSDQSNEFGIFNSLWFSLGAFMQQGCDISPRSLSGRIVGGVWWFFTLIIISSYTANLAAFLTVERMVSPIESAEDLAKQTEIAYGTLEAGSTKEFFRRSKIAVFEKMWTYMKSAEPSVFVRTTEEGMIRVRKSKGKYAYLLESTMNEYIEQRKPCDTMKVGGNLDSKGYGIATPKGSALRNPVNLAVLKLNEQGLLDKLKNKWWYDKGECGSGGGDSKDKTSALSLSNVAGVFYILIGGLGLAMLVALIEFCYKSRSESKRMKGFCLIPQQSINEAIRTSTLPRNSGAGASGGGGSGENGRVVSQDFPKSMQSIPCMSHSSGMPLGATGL

For the molecule `O=C(O)C1CN(CCCP(=O)(O)O)CCN1` (stereo not given), the pKi at Glutamate receptor 1 is less than 4.00; in experiment [1], less than 4.00; in experiment [2] it was 6.88. Besides, in the experiment filed under Rattus norvegicus, the pIC50 is 6.10.
Take `NC(CCCP(=O)(O)O)C(=O)O` (stereo not given): the figures for the pKi (on Glutamate receptor 1; in experiment [1]; in experiment [2]) were less than 4.00, less than 4.00 and 6.75, respectively. Moreover, the pIC50 in the experiment listed under Rattus norvegicus is 5.26.
Regarding `N[C@H](CC(=O)CP(=O)(O)O)C(=O)O`, the pKi on Glutamate receptor 1 is less than 4.00; in experiment [1], less than 4.00; in experiment [2] it was 6.96. The negative logarithm of the IC50 (pIC50) in the experiment listed under Rattus norvegicus is 5.23.
For `NC(CCCCCP(=O)(O)O)C(=O)O` (stereo not given) [AP-7], the pKi at Glutamate receptor 1 is less than 4.00; in experiment [1], less than 4.00; in experiment [2] it was 6.14. In the experiment listed under Rattus norvegicus, this molecule gave a pIC50 of 4.85.
As for `O=C(O)[C@@H]1C[C@H](CP(=O)(O)O)CCN1` [SELFOTEL], the pKi is less than 4.00 on Glutamate receptor 1, less than 4.00 in experiment [1] and 7.00 in experiment [2]. The pIC50 in the experiment listed under Rattus norvegicus is 5.96.

By pKi is commonly meant the negative decadic logarithm of the Ki, by convention in mol/L. A lower pKi goes with a high Ki. For orientation: pIC50 means −log10 of the IC50, conventionally taken in molar units. A lower pIC50 goes with a high IC50.
